zfTRPN1 agonist: zebrafish TRPN1 channel agonists, primary screen, cell-based, HEK293, calcium fluorescence | transient receptor potential cation channel N1 (TRPN1/NompC), Danio rerio | actives 0.18% (n = 220,000) | activation, % at 3 µM | HEK293 zebrafish TRPN1-YFP, Fluo-8 calcium fluorescence; 100% = response to 87 µM carbachol;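 active = activation above its plate's cutoff, the mean activation of test wells on that plate plus 3 SD, cut at about 19% in these data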
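Assay system: Zebrafish TRPN1-YFP in HEK293 cells | Incubation: Dye loading 1 h at 37 °C, then 30 min room temperature | Measured by: Kinetic Fluo-8 fluorescence, ex 470-495, em 515-575 nm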
TRPML3 ag: human TRPML3 channel agonists, primary screen, cell-based, HEK293 TRPML3-YFP, Fluo-8 calcium fluorescence, 3 µM; Mucolipin-3 (Homo sapiens), Q8TDD5; 100% = the carbachol control signal; activation, % at 3 µM; actives 0.29% (n = 220,000);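 active = activation above its plate's cutoff, the mean activation of the plate's test wells plus 3 SD, cut at about 12% in these data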
Target sequence (Q8TDD5 whole entry, looked up): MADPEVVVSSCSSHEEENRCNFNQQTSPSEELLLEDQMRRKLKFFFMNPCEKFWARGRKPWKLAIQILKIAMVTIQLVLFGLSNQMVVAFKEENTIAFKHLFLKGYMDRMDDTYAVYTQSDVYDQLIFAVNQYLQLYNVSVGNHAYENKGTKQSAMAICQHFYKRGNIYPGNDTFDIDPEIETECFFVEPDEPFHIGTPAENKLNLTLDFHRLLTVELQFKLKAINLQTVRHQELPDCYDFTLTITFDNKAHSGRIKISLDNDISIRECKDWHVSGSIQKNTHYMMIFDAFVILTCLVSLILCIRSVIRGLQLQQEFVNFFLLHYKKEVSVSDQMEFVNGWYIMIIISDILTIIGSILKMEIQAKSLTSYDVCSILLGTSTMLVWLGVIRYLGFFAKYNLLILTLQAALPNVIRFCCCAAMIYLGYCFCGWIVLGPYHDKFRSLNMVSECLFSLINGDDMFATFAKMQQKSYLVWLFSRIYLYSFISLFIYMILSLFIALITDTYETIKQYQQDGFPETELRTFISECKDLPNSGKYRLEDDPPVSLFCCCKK
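Material: HEK293 cells stably carrying human TRPML3-YFP; compound dosing: single dose, 3 µM final nominal compound, 0.3% DMSO final; incubation: 1-h 37 °C dye load, 5-s basal, 120-s post-compound reads; technique: Fluo-8 intracellular calcium fluorescence, excitation 470-495 nm, emission 515-575 nm; read-out basis: percent activation from peak-to-basal fluorescence ratio, scaled between DMSO and carbachol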
OXTR potentiate: human OXTR potentiators, primary screen, fluorescence, CHO-OTR cells, Fluo-8 calcium; Oxytocin receptor (Homo sapiens), P30559; Fluo-8 calcium fluorescence, potentiator mode; 0% = oxytocin EC15, 100% = EC100; activation, % at 3 µM; actives 0.061% (n = 320,000); AID 2445, 2010;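 active = activation above that plate's cutoff, the mean activation of tested compounds plus 3 SD, cut at about 6.6% in these data, passing the limit was not always enough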
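assay system = CHO-OTR cells, human receptor | schedule = compound 6 min at room temperature before oxytocin, 100 s read | detection = Fluo-8 intracellular calcium fluorescence, ex 470-495, em 515-575 nm | evaluation = normalized max/min fluorescence ratio, % activation | control set = EC15 oxytocin alone as 0%, 75 nM oxytocin (EC100) as 100%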
V1aR counter: agonists of human V1a receptor, primary screen, counter-screen for OXTR agonist project, fluorescence, CHO-V1R cells. Vasopressin V1a receptor (Homo sapiens), P37288. Fluo-8 calcium fluorescence, agonist mode; 0% DMSO, 100% 3 nM vasopressin. actives 0.25% (n = 320,000). activation, % at 3 µM;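 active = activation above the mean activation of all tested compounds plus 3 SD, per screening run, cut at about 20% in these data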;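 also: signal is peak over basal fluorescence ratio across a 100 second FLIPR read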
OXTR agonist: human OXTR agonists, primary screen, fluorescence, CHO-OTR cells, Fluo-8 calcium | Fluo-8 calcium fluorescence; normalized: DMSO 0%, oxytocin 100% | activation, % at 3 µM | actives 0.32% (n = 320,000) | AID 2435, 2010;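 active = activation above the mean of all tested compounds plus 3 SD, cutoff set per screening run, cut at about 20% in these data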;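 also: peak over basal fluorescence ratio from a 100 s FLIPR kinetic read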
Of the large screens only hits and unclear results are named; the others gave an inactive call. Compounds with a hit are over-represented: about 0.59% of the library has one in this group of screens.

Cc1onc(-c2ccccc2)c1C(=O)NNC(=O)c1ccccc1O	none (no result: zfTRPN1 agonist, TRPML3 ag)
O=C(Nc1ncc(S(=O)(=O)c2ccc([N+](=O)[O-])cc2)s1)c1ccccc1F	V1aR counter 41.4, OXTR agonist 33.0
CCc1ccc(NC(=O)C(C)OC(=O)/C=C/c2ccc(O)c(OC)c2)cc1 (centres undefined)	V1aR counter 34, OXTR agonist 45 (no result: zfTRPN1 agonist, TRPML3 ag)
C=C(C)c1cc2c(ccc3ccc(=O)oc32)o1	none (no result: zfTRPN1 agonist, TRPML3 ag)
CCOc1ccc(S(=O)(=O)Nc2ccc(C(=O)N3CCCC3)cc2)cc1	none (no result: zfTRPN1 agonist, TRPML3 ag)
CC(=O)Nc1ccc(Sc2ncccc2C(=O)Nc2ccc(OC(F)(F)F)cc2)cn1	zfTRPN1 agonist 48, TRPML3 ag 31, V1aR counter 67, OXTR agonist 71
Cc1cc(C)nc(NN2C(=O)/C(=C/c3ccccc3)SC2=S)n1	none
CCS(=O)(=O)c1ccc(O)c(NC(=O)Nc2ccc(C(C)(C)C)cc2)c1	none
COc1cc(/C=C2\SC(=S)N(NS(=O)(=O)c3ccccc3)C2=O)ccc1O	zfTRPN1 agonist 24.9, TRPML3 ag 16.7, V1aR counter 40.7, OXTR agonist 23.6
CNCCNC[C@H](Cc1cccc2ccccc12)NCCc1ccccc1	none (no result: zfTRPN1 agonist, TRPML3 ag)
Fc1ccc(NC(=S)NNc2ncc(C(F)(F)F)cc2Cl)c(F)c1	zfTRPN1 agonist 23, TRPML3 ag 14
C=CCN(CC=C)S(=O)(=O)c1ccc2nc(NC(=O)C(C)C)sc2c1	V1aR counter 22.1, OXTR agonist 29.4
CCOc1ccc(N(CC(=O)O)S(=O)(=O)c2ccc(F)cc2)cc1	zfTRPN1 agonist 69.8
O=C(OCCN1C(=O)c2cccc3c(N4CCOCC4)ccc(c23)C1=O)c1cccc(Cl)c1	V1aR counter 22.5, OXTR agonist 23.3
COc1ccc(NS(=O)(=O)c2ccc(C(=O)N3CCC(C)CC3)cc2)cc1	V1aR counter 24, OXTR agonist 40 (no result: zfTRPN1 agonist, TRPML3 ag)
CCCCN(C)Cc1cc(=O)oc2ccc3ccccc3c12	none (no result: zfTRPN1 agonist, TRPML3 ag)
Cc1nc(SCC(=O)N2CCOCC2)c2c(=O)n(C)c(=O)n(CC(C)C)c2n1	none (no result: zfTRPN1 agonist, TRPML3 ag)
COCCN(Cc1nc(-c2ccc(-c3ccccc3)cc2)oc1C)C(C)C	none (no result: zfTRPN1 agonist, TRPML3 ag)
N#C/C(=N\Nc1ccc(Cl)c(Cl)c1)C(=O)C1CC1	zfTRPN1 agonist 20
CCOc1ccc(NS(=O)(=O)c2ccc(C(=O)NCC(C)(C)N3CCOCC3)cc2)cc1	none (no result: zfTRPN1 agonist, TRPML3 ag)
CC(C)Cn1c(SCC(=O)Nc2cc(Cl)c(Cl)cc2Cl)nc(O)cc1=O	none (no result: zfTRPN1 agonist, TRPML3 ag)
COc1ccc(Cc2nnc(NC(=O)CSc3ccc(C)cc3)s2)cc1OC	V1aR counter 77, OXTR agonist 57
Cc1ccc(S(=O)(=O)Nc2ccc(C(=O)N3CCCC3)cc2)cc1	none (no result: zfTRPN1 agonist, TRPML3 ag)
Cc1ccccc1N(CC(=O)NCCc1ccccc1)C(=O)c1csnn1	none (no result: zfTRPN1 agonist, TRPML3 ag)
N=c1n(Cc2ccc(Cl)cc2)c2ccccc2n1CC(O)COc1ccccc1 (centres undefined)	V1aR counter 25.4, OXTR agonist 37.0
CCCCc1ccc(N/C(N)=N/c2nc(C)cc(C)n2)cc1	zfTRPN1 agonist 109, TRPML3 ag 80, V1aR counter 62, OXTR agonist 58
O=C(COC(=O)c1ccc(F)cc1Cl)NC(=O)NC1CCCC1	none (no result: zfTRPN1 agonist, TRPML3 ag)
CCc1ccc(NC(=O)CC2C(=O)N(c3ccc(C)cc3)C(=O)N2CCc2ccncc2)cc1 (centres undefined)	none
O=C(C1CCN(S(=O)(=O)c2c(Cl)cccc2Cl)CC1)N1CCCCCCC1	none (no result: zfTRPN1 agonist, TRPML3 ag)
Cc1nnc(SCC(=O)c2cc(C)n(-c3ccc4c(c3)OCO4)c2C)s1	zfTRPN1 agonist 27.3, TRPML3 ag 16.8
Cn1cccc1/C=C1\CCC/C(=C\c2cccn2C)C1=O	V1aR counter 44.2, OXTR agonist 75.0
O=C(C1CCN(S(=O)(=O)c2ccc(F)cc2)CC1)N1CCCC(C(F)(F)F)C1 (centres undefined)	none (no result: zfTRPN1 agonist, TRPML3 ag)
Cc1cc(NCc2ccccc2)c2ccccc2n1	none (no result: zfTRPN1 agonist, TRPML3 ag)
COc1ccc2c(C(=O)c3ccc(C)cc3)n(Cc3ccc(C(N)=O)cc3)[n+]([O-])c2c1	none (no result: zfTRPN1 agonist, TRPML3 ag)
Cc1ccccc1C(=O)NCC(=O)OC(C)C(=O)NC(C)CCc1ccccc1 (centres undefined)	none (no result: zfTRPN1 agonist, TRPML3 ag)
COc1ccc(NS(=O)(=O)c2ccc(C(=O)N3CCCCCC3)cc2)cc1	V1aR counter 24, OXTR agonist 27 (no result: zfTRPN1 agonist, TRPML3 ag)
CCN(CC)c1ccc2c(c1)OC(N)=C(C#N)C2c1cccnc1 (centres undefined)	V1aR counter 33, OXTR agonist 52
CCCCNC(=S)NC(=O)c1ccc([N+](=O)[O-])cc1	none
O=C(Cc1ccc(Br)cc1)Nc1ncc([N+](=O)[O-])s1	zfTRPN1 agonist 21, TRPML3 ag 14
COc1ccc(C(=O)NNC(=S)NC(=O)c2ccc(Cl)cc2)cc1	V1aR counter 76, OXTR agonist 71 (no result: zfTRPN1 agonist, TRPML3 ag)
O[C@@H]([C@H](O)[C@H](O)CBr)[C@H](O)CBr	none (no result: zfTRPN1 agonist, TRPML3 ag)
N#C/C(=N\Nc1ccc(Cl)cc1)C(N)=S	zfTRPN1 agonist 25, TRPML3 ag 16
CCCOC(=O)N[C@@H]1C(=O)N2C(C(=O)OCCC)=C(C)CS[C@H]12	none (no result: zfTRPN1 agonist, TRPML3 ag)
CC(=O)n1cc(N(C(=O)CCl)c2ccc([N+](=O)[O-])cc2)c2ccccc21	none
OC(CNCCc1ccc(C(F)(F)F)cc1)COC(c1ccccc1)c1ccccc1 (centres undefined)	V1aR counter 35, OXTR agonist 27 (no result: zfTRPN1 agonist, TRPML3 ag)
CCCCn1c(N)c(Br)c(=O)[nH]c1=O	none
N#C/C(=C(/O)C(Cl)(Cl)Cl)c1nc2ccccc2[nH]1	zfTRPN1 agonist 20
COc1ccc(S(=O)(=O)c2c(O)c3ccc(C(=O)Nc4ccc(F)cc4F)cc3[nH]c2=O)cc1	none (no result: zfTRPN1 agonist, TRPML3 ag)
COc1cc(/C=C2\CC/C(=C\c3ccc(OCCO)c(OC)c3)C2=O)ccc1OCCO	zfTRPN1 agonist 50, TRPML3 ag 27, V1aR counter 43, OXTR agonist 30
CCOc1ccc(NC(=O)Nc2ccon2)cc1	none (no result: zfTRPN1 agonist, TRPML3 ag)
CC(CC(=O)N1CCN(c2ccccc2)CC1)S(=O)(=O)c1ccc2c(c1)NC(=O)CO2 (centres undefined)	none (no result: zfTRPN1 agonist, TRPML3 ag)
